The subject of series [1] is Mycobacterium tuberculosis. Kind of series: Antimycobacterial activity against rifampicin/isoniazid-susceptible Mycobacterium tuberculosis H37Rv ATCC 27294 at 1 ug/ml by BACTEC 460 radiometric method. It is filed as functional. Summed up: (§1)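 Radiometric BACTEC 460 growth test on H37Rv (ATCC 27294). Compounds reaching at least 90% inhibition at 6.25 were retested at the lower concentrations 3.125 and 1.0, with % inhibition recorded. […] Isoniazid served as the reference standard.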

In series [2] the test system is Mycobacterium tuberculosis. The series is described as follows: Antimycobacterial activity against rifampicin/isoniazid-susceptible Mycobacterium tuberculosis H37Rv ATCC 27294 by BACTEC 460 radiometric method. The format is functional, organism-based. The gist of the method: as §1
The subject of a further series is Vero. The series is described as follows: Cytotoxicity against african green monkey Vero cells up to 50 ug/ml. The format is cell-based. As to conditions: chlorocebus sabaeus.
For series [3], the system named is Mycobacterium tuberculosis. The series is described as follows: Antimycobacterial activity against rifampicin/isoniazid-susceptible Mycobacterium tuberculosis H37Rv ATCC 27294 at 3.125 ug/ml by BACTEC 460 radiometric method. The format is functional. Summed up:
as §1

`N=C(N)NCCC[C@H](NC(=O)c1cc(C23CC4CC(CC(C4)C2)C3)c2ccccc2n1)C(=O)NN` displayed an inhibition at 1 µg/mL in series [1] of 99%. The same compound showed an IC50 in series [2] of 21.4 nM. Moreover, the Activity result in the series on Vero is given as “Non-toxic”.

`COC(=O)[C@H](CCCNC(=N)N)NC(=O)c1cc(C23CC4CC(CC(C4)C2)C3)c2ccccc2n1` had an inhibition at 3.125 µg/mL in series [3] of 99%. The same compound had an IC50 in series [2] of 135 nM. In the series on Vero, the Activity result is on record as “Non-toxic”.
